The source made the active and inactive calls. The rule behind the calls is not given here.
Key:
[1] = target: T1, PH domain leucine-rich repeat-containing protein phosphatase 1 (Homo sapiens, UniProt O60346); experiment: Inhibition of PHLPP1-mediated reduction in phosphorylation of Akt at Ser473 in human LNCAP cells after 24 hrs by Western blot analysis; format: cell-based
Procedure, shortened: (§1)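 LNCaP or PC-3 cells treated at various concentrations for 24 h in serum-free medium. Lysed in SDS buffer (50 mM Tris pH 8, 10 mM EDTA, 1% SDS, protease inhibitors); equal protein run on SDS-PAGE and transferred to nitrocellulose. Primary antibodies 1:1000 overnight at 4 °C, HRP secondary 1:2000; detected by ECL.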

[2] = target: T1, PH domain leucine-rich repeat-containing protein phosphatase 1; experiment: Inhibition of PHLPP1-mediated reduction in phosphorylation of Akt at Ser473 in human PC3 cells after 24 hrs by Western blot analysis; format: cell-based; settings: PC-3; procedure, shortened: as §1
[3] = target: T1, PH domain leucine-rich repeat-containing protein phosphatase 1; experiment: Inhibition of PHLPP1-mediated reduction in phosphorylation of MDM2 in human PC3 cells after 24 hrs by Western blot analysis; format: cell-based; settings: PC-3; procedure, shortened: as §1
[4] = target: T1, PH domain leucine-rich repeat-containing protein phosphatase 1; experiment: Inhibition of PHLPP1-mediated reduction in phosphorylation of IKK in human PC3 cells after 24 hrs by Western blot analysis; format: cell-based; settings: PC-3; procedure, shortened: as §1
[5] = target: T2, 3-phosphoinositide-dependent protein kinase 1 (Homo sapiens, UniProt O15530); experiment: Binding affinity to GST-tagged PH domain of PDK1 (unknown origin) by surface Plasmon resonance spectroscopy
T2 sequence (O15530 whole entry): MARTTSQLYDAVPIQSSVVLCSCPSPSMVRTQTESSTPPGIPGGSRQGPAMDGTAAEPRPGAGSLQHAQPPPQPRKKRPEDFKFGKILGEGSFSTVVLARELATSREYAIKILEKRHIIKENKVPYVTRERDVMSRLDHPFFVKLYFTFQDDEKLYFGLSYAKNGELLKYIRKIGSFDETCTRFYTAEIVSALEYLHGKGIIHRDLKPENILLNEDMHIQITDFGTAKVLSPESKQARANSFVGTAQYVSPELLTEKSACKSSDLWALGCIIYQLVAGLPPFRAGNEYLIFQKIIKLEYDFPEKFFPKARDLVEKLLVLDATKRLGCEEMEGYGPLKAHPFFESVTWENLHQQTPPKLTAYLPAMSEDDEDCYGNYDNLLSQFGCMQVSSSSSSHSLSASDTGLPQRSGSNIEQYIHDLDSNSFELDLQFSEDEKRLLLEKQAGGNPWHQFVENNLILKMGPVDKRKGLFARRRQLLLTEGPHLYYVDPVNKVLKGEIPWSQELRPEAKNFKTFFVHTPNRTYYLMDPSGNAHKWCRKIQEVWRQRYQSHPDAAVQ
Procedure, shortened: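 SPR: GST-tagged PH domain fusion protein immobilized on CM5 chip by amine coupling to about 17000 RU. Analyte injected at 1–20 µM at 30 µL/min; DMSO in samples and running buffer ≤1% (v/v). Kd obtained from sensorgram fitting.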

PC-3 [6] = experiment: In vivo antitumor efficacy in human PC3 cells xenografted athymic nude mouse assessed as decrease in phosphorylation of Akt at Ser473 in tumor at 100 mg/kg, po for 21 days relative to vehicle treated control; format: functional, organism-based; set-up: dose 100 mg/kg
Procedure, shortened: (§2)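 Athymic nude mice given PC-3 cells sc (1 × 10⁶ per mouse); at about 50 mm³, randomized (n = 7) and dosed once daily for 21 days either ip at 50 mg/kg (vehicle saline/PEG400/DMSO/Tween 80, 65:20:10:5) or by oral gavage at 100 mg/kg (vehicle 0.5% methylcellulose/0.1% Tween 80 in water). Tumor volume measured weekly by calipers (width² × length × 0.52); phospho-proteins checked by Western blotting of tumor lysates.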

PC-3 [7] = experiment: In vivo antitumor efficacy in human PC3 cells xenografted athymic nude mouse assessed as decrease in phosphorylation of Akt at Thr308 in tumor at 100 mg/kg, po for 21 days relative to vehicle treated control; format: functional, organism-based; set-up: dose 100 mg/kg; procedure, shortened: as §2

T1 sequence (O60346 whole entry, the tested form may be a part): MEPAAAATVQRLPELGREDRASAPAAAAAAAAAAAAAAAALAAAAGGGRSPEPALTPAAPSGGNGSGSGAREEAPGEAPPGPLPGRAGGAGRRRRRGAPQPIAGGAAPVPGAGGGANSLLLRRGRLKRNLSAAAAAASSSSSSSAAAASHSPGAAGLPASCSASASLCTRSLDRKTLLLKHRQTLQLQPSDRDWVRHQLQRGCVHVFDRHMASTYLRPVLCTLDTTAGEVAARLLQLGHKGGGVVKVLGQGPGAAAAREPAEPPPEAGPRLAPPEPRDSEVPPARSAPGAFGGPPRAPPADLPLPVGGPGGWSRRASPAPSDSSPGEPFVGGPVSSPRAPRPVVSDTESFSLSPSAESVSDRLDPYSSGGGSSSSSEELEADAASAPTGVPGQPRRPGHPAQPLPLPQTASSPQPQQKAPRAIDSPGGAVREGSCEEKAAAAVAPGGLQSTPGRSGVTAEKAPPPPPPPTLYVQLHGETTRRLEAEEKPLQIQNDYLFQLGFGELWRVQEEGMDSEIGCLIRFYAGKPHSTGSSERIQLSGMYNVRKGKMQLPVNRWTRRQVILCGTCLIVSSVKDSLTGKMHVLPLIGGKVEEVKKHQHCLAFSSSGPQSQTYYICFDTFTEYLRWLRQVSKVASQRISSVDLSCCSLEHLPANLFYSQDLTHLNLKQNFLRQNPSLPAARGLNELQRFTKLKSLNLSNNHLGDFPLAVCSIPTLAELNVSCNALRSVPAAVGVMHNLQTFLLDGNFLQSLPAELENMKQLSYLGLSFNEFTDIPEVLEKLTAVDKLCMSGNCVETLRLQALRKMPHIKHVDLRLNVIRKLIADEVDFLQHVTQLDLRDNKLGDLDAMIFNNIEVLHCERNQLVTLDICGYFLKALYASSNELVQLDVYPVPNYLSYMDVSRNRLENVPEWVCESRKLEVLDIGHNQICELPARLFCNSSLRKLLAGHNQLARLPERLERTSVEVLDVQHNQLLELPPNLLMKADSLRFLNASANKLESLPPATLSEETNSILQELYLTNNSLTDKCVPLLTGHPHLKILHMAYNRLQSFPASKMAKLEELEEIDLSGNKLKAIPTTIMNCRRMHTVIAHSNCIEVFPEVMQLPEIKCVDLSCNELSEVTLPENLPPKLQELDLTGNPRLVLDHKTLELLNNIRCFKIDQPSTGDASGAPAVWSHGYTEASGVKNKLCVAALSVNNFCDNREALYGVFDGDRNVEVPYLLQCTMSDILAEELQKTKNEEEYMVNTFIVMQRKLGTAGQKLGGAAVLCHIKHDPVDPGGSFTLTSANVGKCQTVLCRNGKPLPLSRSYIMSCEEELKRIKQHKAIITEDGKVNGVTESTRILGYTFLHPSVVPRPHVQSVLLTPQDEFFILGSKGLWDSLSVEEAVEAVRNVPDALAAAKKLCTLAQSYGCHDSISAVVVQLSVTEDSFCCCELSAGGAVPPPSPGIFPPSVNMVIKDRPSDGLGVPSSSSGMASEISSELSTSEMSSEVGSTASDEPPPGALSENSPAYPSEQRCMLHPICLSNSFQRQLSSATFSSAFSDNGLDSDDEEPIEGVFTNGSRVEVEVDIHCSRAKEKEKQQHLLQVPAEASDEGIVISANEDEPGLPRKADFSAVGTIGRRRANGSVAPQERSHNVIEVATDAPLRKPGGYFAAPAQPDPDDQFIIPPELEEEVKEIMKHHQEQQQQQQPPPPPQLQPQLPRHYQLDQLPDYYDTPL

For `Cc1c(S(N)(=O)=O)cc2c(c1C)OC(C)(CCCC(C)C)CC2` (configuration not stated), the inhibition [1] was “Dose-dependent effect”, the inhibition [2] was “Dose-dependent effect” and the inhibition [3] was “Dose-dependent effect”. The inhibition [4] was “Dose-dependent effect”, the Kd [5] was 19.5 µM and the Activity (PC-3 [6]) was “Active”. The inhibition (PC-3 [7]) was “inactive”.
